The entries come from a sample that favours hits as a whole.
RORA inh: blocks the human nuclear receptor RORA | P35398 | CHO-K1 Gal4-RORA LBD luciferase reporter, luminescence | inhibition, % at 10 µM | 0.43% of 65,000 active;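 active means inhibition above the mean of all tested compounds plus 3 SD, cut at about 52% in these data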
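Test system: CHO-K1 cells with Gal4-hRORA LBD fusion and pG5-luc reporter / Compound: single concentration per compound, 10 µM final / Schedule: 20 h compound treatment, 37 °C / Signal: luminescence from basal luciferase reporter expression / Read-out: % inhibition / Control set: mock-transfected cells as 100%, +RORA DMSO cells as 0% / Replicates: tested once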
Hits are given with their value; - = inactive.

SMILES | RORA inh
CC(C)C(=O)N1CCN(CCN=Cc2c(O)n(C)c(=O)n(C)c2=O)CC1 | -
CN(C(=O)c1ccco1)C1(c2ccccc2Cl)CCCCC1=O (configuration not stated) | -
Cn1c2ccccc2c2c(C(=O)N3CCC4(CC3)OCCO4)cn(C3CCCCC3)c(=O)c21 | -
CCOC(=O)N(CC)c1ccc(C(O)(C(=O)OC)C(F)(F)F)cc1 (configuration not stated) | -
O=C(CN1C2CCC1CC(O)(c1cccnc1)C2)Nc1ccc2c(c1)OCO2 (configuration not stated) | -
Cc1ccc(Cl)cc1-n1c(O)c(C=NCCCN2CCOCC2)c(=O)[nH]c1=O | -
Cc1cccc(NC2=NCCCS2)c1C | -
CN1CCN(CCC(C#N)(c2ccccc2)c2ccccc2)CC1 | -
Cc1sc2ncn(CC(=O)NCC(=O)N3CCC4(CC3)OCCO4)c(=O)c2c1C | -
O=C(c1cc2c(s1)-c1ccccc1OC2)N1CCC2(CC1)OCCO2 | -
O=c1[nH]c2ccccc2n1CCCN1CCC(n2c(=O)[nH]c3cc(Cl)ccc32)CC1 | -
C[C@@]1(CO)[C@H](O)CC[C@@]2(C)[C@H]1CC[C@H]1C[C@@H]3C[C@@]12CC[C@]3(O)CO | 82
COc1cccc(OC)c1C1=NCC(=O)Nc2c1oc1ccc(Br)cc21 | 62
CCCNC(=O)N1C2CCC1CC(O)(c1cccnc1)C2 (configuration not stated) | -
Cn1ncnc2c(=O)n(C)c(=O)nc1-2 | 98

Screening data as filed in PubChem BioAssay.
